Measurements as given in ChEMBL document CHEMBL1141227, “Rhodamine-labeled 2beta-carbomethoxy-3beta-(3,4-dichlorophenyl)tropane analogues as high-affinity fluorescent probes for the dopamine transporter” (J Med Chem, 2005).

Experiments:
Type in all cases: cell-based, COS-7
[1] = target: Sodium-dependent noradrenaline transporter (Homo sapiens, UniProt P23975); experiment: Displacement of [3H]dopamine from human NET expressed in COS7 cells
Procedure, shortened: (§1)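 Ki derived from inhibition of radiolabelled substrate uptake into COS-7 cells transiently expressing hDAT or hNET ([3H]dopamine) or hSERT ([3H]5-HT). […] Three to six experiments in triplicate, mean with SE interval.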

[2] = target: Sodium-dependent serotonin transporter (Homo sapiens, UniProt P31645); experiment: Displacement of [3H]5HT from human SERT expressed in COS7 cells; procedure, shortened: as §1
Sequence of Sodium-dependent serotonin transporter (P31645 whole entry): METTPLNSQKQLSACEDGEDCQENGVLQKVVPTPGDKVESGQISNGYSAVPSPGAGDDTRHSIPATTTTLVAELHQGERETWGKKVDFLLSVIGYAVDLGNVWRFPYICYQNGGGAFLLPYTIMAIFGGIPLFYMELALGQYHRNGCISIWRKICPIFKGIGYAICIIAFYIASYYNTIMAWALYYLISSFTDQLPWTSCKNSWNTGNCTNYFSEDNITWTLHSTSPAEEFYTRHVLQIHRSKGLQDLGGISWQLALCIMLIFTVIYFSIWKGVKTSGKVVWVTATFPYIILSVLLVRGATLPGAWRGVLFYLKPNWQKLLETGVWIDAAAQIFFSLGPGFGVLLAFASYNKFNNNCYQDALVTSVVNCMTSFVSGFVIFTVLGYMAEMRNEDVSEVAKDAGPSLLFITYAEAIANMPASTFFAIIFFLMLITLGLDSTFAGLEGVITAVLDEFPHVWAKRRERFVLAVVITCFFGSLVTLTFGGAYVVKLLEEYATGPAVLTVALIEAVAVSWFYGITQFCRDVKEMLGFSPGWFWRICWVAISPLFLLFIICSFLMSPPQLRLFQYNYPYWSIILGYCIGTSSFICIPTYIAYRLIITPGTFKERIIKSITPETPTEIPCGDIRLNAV

[3] = target: T1, Sodium-dependent dopamine transporter (Homo sapiens, UniProt Q01959); experiment: Displacement of [3H]dopamine from human DAT expressed in COS7 cells; procedure, shortened: as §1
T1 sequence (Q01959 whole entry): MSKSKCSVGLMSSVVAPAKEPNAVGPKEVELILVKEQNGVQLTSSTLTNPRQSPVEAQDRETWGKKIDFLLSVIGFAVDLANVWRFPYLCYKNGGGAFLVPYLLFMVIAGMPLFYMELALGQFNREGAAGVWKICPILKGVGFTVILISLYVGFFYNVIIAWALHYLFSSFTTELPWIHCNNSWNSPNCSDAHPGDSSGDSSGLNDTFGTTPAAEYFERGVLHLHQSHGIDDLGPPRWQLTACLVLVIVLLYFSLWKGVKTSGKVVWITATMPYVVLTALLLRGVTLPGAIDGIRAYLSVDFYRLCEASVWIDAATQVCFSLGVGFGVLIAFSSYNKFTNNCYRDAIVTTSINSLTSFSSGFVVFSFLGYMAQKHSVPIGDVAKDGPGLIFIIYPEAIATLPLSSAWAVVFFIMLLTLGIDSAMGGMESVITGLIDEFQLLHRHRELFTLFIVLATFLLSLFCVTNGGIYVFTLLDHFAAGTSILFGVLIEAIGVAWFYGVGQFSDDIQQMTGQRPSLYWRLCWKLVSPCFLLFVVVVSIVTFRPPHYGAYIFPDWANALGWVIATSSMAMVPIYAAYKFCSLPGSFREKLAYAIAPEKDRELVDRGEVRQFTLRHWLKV

[4] = target: T1, Sodium-dependent dopamine transporter; experiment: Displacement of [3H]CFT from human DAT expressed in COS7 cells
Procedure, shortened: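 Competition binding on intact COS-7 cells transiently expressing hDAT, with [3H]CFT (2β-carbomethoxy-3β-(4-fluorophenyl)tropane) as radioligand. Ki from nonlinear regression, using a KD for [3H]CFT determined in parallel. Mean of two to three experiments in triplicate, with SE interval.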

Sequence of Sodium-dependent noradrenaline transporter (P23975 whole entry): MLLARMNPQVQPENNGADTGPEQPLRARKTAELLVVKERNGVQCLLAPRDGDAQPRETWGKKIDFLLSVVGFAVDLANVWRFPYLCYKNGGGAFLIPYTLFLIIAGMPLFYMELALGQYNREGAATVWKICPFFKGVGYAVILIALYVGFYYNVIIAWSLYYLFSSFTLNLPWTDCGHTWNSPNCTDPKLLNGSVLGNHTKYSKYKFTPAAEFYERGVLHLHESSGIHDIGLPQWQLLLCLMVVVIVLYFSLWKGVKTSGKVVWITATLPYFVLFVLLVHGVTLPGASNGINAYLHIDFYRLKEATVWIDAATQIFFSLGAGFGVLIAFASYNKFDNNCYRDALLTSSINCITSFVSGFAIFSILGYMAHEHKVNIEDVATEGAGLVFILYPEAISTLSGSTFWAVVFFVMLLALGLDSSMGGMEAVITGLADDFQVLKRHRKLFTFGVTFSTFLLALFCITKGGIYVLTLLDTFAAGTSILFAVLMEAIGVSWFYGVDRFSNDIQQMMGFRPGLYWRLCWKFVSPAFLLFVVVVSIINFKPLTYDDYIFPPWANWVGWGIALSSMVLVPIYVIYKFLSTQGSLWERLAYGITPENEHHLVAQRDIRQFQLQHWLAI

Structure (SMILES): COC(=O)[C@@H]1C2CCC(C[C@@H]1c1ccc(Cl)c(Cl)c1)N2CCNC(=O)CCCN1CCCc2cc3c(cc21)C(C)(C)C1=CC(=[N+](C)C)C=CC1=C3 (some centres undefined)
- Ki [1]: 308 nM
- Ki [2]: 227 nM
- Ki [3]: 250 nM
- Ki [4]: 50 nM

Structure (SMILES): COC(=O)[C@@H]1C2CCC(C[C@@H]1c1ccc(Cl)c(Cl)c1)N2C (some centres undefined)
- Ki [1]: 5 nM
- Ki [2]: 12 nM
- Ki [3]: 2.3 nM
- Ki [4]: 0.2 nM

Structure (SMILES): CCN(CC)c1ccc2c(-c3ccc(S(=O)(=O)NCCCCCC(=O)NCCOC(=O)[C@@H]4C5CCC(C[C@@H]4c4ccc(Cl)c(Cl)c4)N5C)cc3S(=O)(=O)[O-])c3ccc(=[N+](CC)CC)cc-3oc2c1 (some centres undefined)
- Ki [1]: 177 nM
- Ki [2]: 1490 nM
- Ki [3]: 72 nM
- Ki [4]: 27 nM

Structure (SMILES): CCN(CC)c1ccc2c(-c3ccc(S(=O)(=O)NC[C@H]4CC[C@H](C(=O)NCCN5C6CCC5[C@@H](C(=O)OC)[C@@H](c5ccc(Cl)c(Cl)c5)C6)CC4)cc3S(=O)(=O)[O-])c3ccc(=[N+](CC)CC)cc-3oc2c1 (some centres undefined)
- Ki [1]: 627 nM
- Ki [2]: 705 nM
- Ki [3]: 436 nM

Structure (SMILES): CCN(CC)c1ccc2c(-c3ccc(S(=O)(=O)NCCCCCC(=O)NCCN4C5CCC4[C@@H](C(=O)OC)[C@@H](c4ccc(Cl)c(Cl)c4)C5)cc3S(=O)(=O)[O-])c3ccc(=[N+](CC)CC)cc-3oc2c1 (some centres undefined)
- Ki [1]: 194 nM
- Ki [2]: 392 nM
- Ki [3]: 62 nM
- Ki [4]: 18 nM
